Shown are actives, neighbours in structure and some others; about 3.9% of the full set was active somewhere.
CHOP inh – blocks CHOP induction under ER stress; CHO-K1 CHOP-promoter luciferase, tunicamycin-induced, 15-18 h; inhibition, % at 10 µM; 3.8% of 220,000 active; AID 2732;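 active means compounds that reduced the stress-induced luciferase reporter signal by more than about 70% of percent inhibition, limit read from the data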
Gli-Sufu antag – antagonists of Gli-Sufu signaling; Sufu-KO-LIGHT fibroblasts, Gli luciferase reporter luminescence; 0.74% of 340,000 active; inhibition, % at 5 µM; AID 588413;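 active means inhibition above about 55%, limit read from the data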
Jurkat NFkB inh – inhibitors of the PMA/ionomycin-induced NF-kB reporter in Jurkat cells; PMA/ionomycin-induced NF-kB luciferase reporter, luminescence; inhibition, % at 4 µM; 0.53% of 330,000 active; AID 435003; in the data active means inhibition above about 50%
UPR CHOP act – activators of apoptotic arm of unfolded protein response (CHOP); activation, % at 10 µM; AID 449763; 0.34% of 330,000 active; CHO-CHOP luciferase reporter, UPR activation, luminescence; percent of tunicamycin response over DMSO baseline;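 active means at 10 µM dose, activation of 40% or more, normalized to positive control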
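System: CHO CHOP reporter cells. Amount: 500 cells per well. Buffer or medium: F12 medium, 10% FBS. Compound dosing: one dose, 10 µM in 0.5% DMSO. Incubation: 6 h compound exposure at 37 °C after overnight seeding. Technique: Steady-Glo luciferase luminescence. Benchmarks: tunicamycin and DMSO controls.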
XBP1 UPR activ – activators of adaptive arm of unfolded protein response (XBP1) | CHO-XBP1 luciferase reporter, IRE1-XBP1 UPR activation, luminescence; percent of tunicamycin response, DMSO as zero | activation, % at 20 µM | 0.33% of 330,000 active | AID 463104;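 active means versus positive control, 20 µM dose yields 30% or more activation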
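Material: CHO cell line with stable XBP1 luciferase reporter; schedule: 16-18 h cell attachment at 37 °C, then 6 h compound exposure; signal: glow luminescence from Steady-Glo reagent; medium: serum-containing F12 medium, 10% FBS; benchmarks: tunicamycin 10 µg/mL and vehicle-only wells; read-out: percent activation relative to tunicamycin reference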
697 NFkB inh – lowers PMA/ionomycin-induced NF-kB signal in 697 B cells. 697 B-cell NF-kB luciferase reporter, 16 h. inhibition, % at 4 µM. 0.33% of 330,000 active; in the data active means inhibition above about 35%
Jurkat NFkB conf – lowers PMA/ionomycin-induced NF-kB signal in Jurkat cells; shares compounds with Jurkat NFkB inh; Jurkat NF-kB luciferase, 16 h; inhibition, % at 4 µM; 27% of 2,700 active;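 active means inhibition reaching about 45% at 4 µM in either replicate, limit read from the data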
Large screens that a line does not name were inactive (follow-up assays come after a bar, where shown).

Clc1cc2cccnc2c2ncccc12	none (no result: CHOP inh)
Cc1c(C(=O)Nc2ccccc2[N+](=O)[O-])csc1-c1ccccc1	none
Cc1ccc(NC(=O)CCSc2nnc(-c3ccco3)o2)cc1	none
CC(C)NCC(O)Cn1c2c(c3ccccc31)CCc1c-2cnn1-c1ccccc1 (configuration not stated)	Jurkat NFkB inh 59 | Jurkat NFkB conf inactive
Cc1ccnc(NC(=S)NC(=O)c2cccs2)c1	none | Jurkat NFkB conf inactive
CS(=O)(=O)CCC(C(=O)Nc1ccc2c(c1)OCO2)N1Cc2ccccc2C1=O (configuration not stated)	none (no result: CHOP inh)
CCCCCCCCC[n+]1cccc2c3ccccc3ccc21	Jurkat NFkB inh 71 | Jurkat NFkB conf 68
O=C(c1cccc(N2CCCC2=O)c1)N1CCN(c2cccc(Cl)c2)CC1	Jurkat NFkB inh 53 (no result: CHOP inh) | Jurkat NFkB conf inactive
O=C(c1ncn(Cc2ccccc2)c1C(=O)N1CCc2ccccc2C1)N1CCc2ccccc2C1	none (no result: CHOP inh)
O=c1c2ccccc2nc2sc(Nc3ccc(F)cc3)nn12	none (no result: CHOP inh) | Jurkat NFkB conf inactive
COc1ccccc1CNC(=O)C1CC(c2cccc([N+](=O)[O-])c2)=NO1 (configuration not stated)	Jurkat NFkB inh 54.8 | Jurkat NFkB conf inactive
CC(=O)c1sc2c(c1OC(=O)c1ccc(Cl)cc1Cl)c(=O)n(-c1ccccc1)c(=S)n2-c1ccccc1	Jurkat NFkB inh 69 | Jurkat NFkB conf 87
O=C(CSCC(=O)Nc1ccccc1)N/N=C/c1c(O)ccc2ccccc12	Jurkat NFkB inh 63 | Jurkat NFkB conf inactive
Brc1ccc2c(c1)CN1CCCC1=N2	Jurkat NFkB inh 73 (no result: CHOP inh) | Jurkat NFkB conf inactive
O/N=C/c1ccccc1OCc1ccccc1Cl	none
O=C(Nc1ccon1)Nc1ccccc1C(F)(F)F	none (no result: CHOP inh)
CN1CCN(C(=O)CCCOc2cc(=O)n(C)c3ccccc23)CC1	none
COc1ccc(-c2cc(-c3ccc(OC)c(OC)c3)n[nH]2)c(O)c1	none
COc1cccc(-c2noc(-c3cccs3)n2)c1	none | Jurkat NFkB conf inactive
C[C@H]1CN=C(Nc2ccccc2)N1CCc1ccccc1	none (no result: CHOP inh)
CCCCC(O)(c1ccc(F)cc1)C(CN1CCOCC1)c1ccc(Cl)cc1 (configuration not stated)	none (no result: CHOP inh)
COc1ccccc1N(C(=O)c1snc(C(N)=O)c1N)C(C(=O)NC1CCCCC1)c1cccc(OC)c1OC (configuration not stated)	none (no result: CHOP inh)
COC(=O)c1[nH]c2c(c1C)C(=O)CCC2	none
Nc1nc2n[nH]nc2c(=O)[nH]1	Jurkat NFkB inh 64.3 (no result: CHOP inh) | Jurkat NFkB conf 74.4
Cc1cccnc1NC(=O)c1ccc(NS(=O)(=O)/C=C/c2ccccc2)cc1	none (no result: CHOP inh)
CCOC(=O)C(=O)Nc1ccc(F)cc1	none
CN(C)c1ccc(C(=O)Nc2nc3c(s2)CCCC3)cc1	CHOP inh 92.0 | Jurkat NFkB conf inactive
Cc1ccc(C)c(S(=O)(=O)NCc2ccc3c(c2)OCO3)c1	none (no result: CHOP inh)
Cc1ccc2nc(-c3ccc(NC(=O)CNC4CC4)cc3)sc2c1	none (no result: Jurkat NFkB inh, UPR CHOP act, XBP1 UPR activ, 697 NFkB inh)
COc1ccc([C@H]2CC(=O)C=C(c3cc(C)ccc3OC)C2)cc1	Jurkat NFkB inh 58 (no result: CHOP inh) | Jurkat NFkB conf inactive
CCC(C)[C@H](NC(=O)C1CC(=O)N(c2ccc(OC)cc2)C1)C(=O)N1CCCCC1 (some centres not stated)	none (no result: CHOP inh)
COc1ccc(C)cc1S(=O)(=O)Nc1ccc(F)cc1	none
COC(=O)Nc1ccc(S(=O)(=O)N2CCCc3ccccc32)cc1	Jurkat NFkB inh 61 (no result: CHOP inh) | Jurkat NFkB conf 56
CC(C(=O)Nc1ccccc1F)N1CCN(C)CC1 (configuration not stated)	none (no result: CHOP inh, Gli-Sufu antag)
O=[N+]([O-])c1ccc(C2=Nc3cc(Cl)ccc3OC2)cc1	none
O=C(NCc1ccco1)C1CC(c2cc(C(F)(F)F)cc(C(F)(F)F)c2)=NO1 (configuration not stated)	Jurkat NFkB inh 61.9 | Jurkat NFkB conf inactive
C=CCNC(=O)c1ccc2c3n(nc2c1)-c1ccccc1CO3	none | Jurkat NFkB conf inactive
COc1ccc(S(=O)(=O)Nc2cc3c4c(c2)CC(=O)N4CCC3)cc1C	none (no result: CHOP inh)
COc1ccccc1CN1CC(C(=O)N(C)Cc2ccc(C)o2)CCC1=O (configuration not stated)	none (no result: CHOP inh)
O=C(Nc1ccc2ccccc2c1)c1cccc([N+](=O)[O-])c1	none (no result: CHOP inh)
Cc1ccsc1CN(C)CC(=O)Nc1ccccc1C(=O)NC1CC1	none (no result: CHOP inh)
O=C(O)Cn1nc(-c2ccccc2)oc1=O	none
O=C(N[C@@H](Cc1ccccc1)C(=O)CCl)OCc1ccccc1	Jurkat NFkB inh 83, UPR CHOP act 158 | Jurkat NFkB conf 48
CCOC(=O)c1ccc(Nc2cnc3ccccc3n2)cc1	none | Jurkat NFkB conf inactive
CSc1ccc(COC(=O)c2cc([N+](=O)[O-])ccc2N2CCOCC2)cc1	Jurkat NFkB inh 81 (no result: CHOP inh) | Jurkat NFkB conf 66
COc1ccc(S(N)(=O)=O)cc1C(=O)NNC(=O)c1cccc(S(=O)(=O)N2CCOCC2)c1	none (no result: CHOP inh, Jurkat NFkB inh, UPR CHOP act, XBP1 UPR activ, 697 NFkB inh)
Cc1ccnc(NC(=O)CNC(=O)c2cccs2)c1	none (no result: CHOP inh)
CCC1(CC)NC(=O)N(CC(=O)OCc2nc3cc(C(=O)OC)ccc3c(=O)[nH]2)C1=O	none (no result: CHOP inh)
COc1cccc(-c2nc(CS(=O)(=O)CC(=O)Nc3cc(F)ccc3F)c(C)o2)c1	none (no result: CHOP inh)
COc1ccc(NC(=O)c2nc[nH]c2C(=O)Nc2ccccc2C)cc1	Jurkat NFkB inh 53 | Jurkat NFkB conf inactive
CC1(C)CC(NC(=O)c2ccc(Cl)c(S(=O)(=O)N(Cc3ccccc3)c3ccccc3)c2)CC(C)(C)N1	Jurkat NFkB inh 70.6 (no result: CHOP inh) | Jurkat NFkB conf inactive
O=C(CC1C(=O)NCCN1Cc1ccccc1C(F)(F)F)NCCN1CCCCC1=O (configuration not stated)	none (no result: CHOP inh)
CC(=C/c1ccc(C(C)C)cc1)/C=N/NC(=O)Cn1nc(C)cc1C	none
CC(=O)c1c(C)[nH]c(C(=O)CSc2ncnc3sc(-c4ccccc4)cc23)c1C	Jurkat NFkB inh 51.9 | Jurkat NFkB conf inactive
COc1ccc(C2SCC(=O)N2CCc2ccc(OC)c(OC)c2)cc1 (configuration not stated)	Jurkat NFkB inh 65.2 | Jurkat NFkB conf inactive
Cc1ccc2oc(-c3ccc(C)c(NC(=S)NC(=O)c4cccs4)c3)nc2c1	none | Jurkat NFkB conf inactive
COC(=O)C1CCCCN1C(=O)c1cc(COc2cccc3cnccc23)on1 (configuration not stated)	none (no result: CHOP inh, Gli-Sufu antag)
COCCN(C(=O)COC(=O)c1ccc2[nH]c(C)c(C)c2c1)c1c(N)n(Cc2ccccc2)c(=O)[nH]c1=O	none (no result: CHOP inh)

Compound activity as filed in PubChem.
